From PMC10610910 (Science Advances, 2023)
“Also recorded” adds a separate entry of the source.

What was measured:
[1] = molecular target: T1, HSF2BP (Homo sapiens, UniProt O75031); experiment: Scanning force microscopy; assay type: physicochemical; conditions: SFM on mica, in air; HSF2BP at 12 nM
T1 sequence (O75031 1-334): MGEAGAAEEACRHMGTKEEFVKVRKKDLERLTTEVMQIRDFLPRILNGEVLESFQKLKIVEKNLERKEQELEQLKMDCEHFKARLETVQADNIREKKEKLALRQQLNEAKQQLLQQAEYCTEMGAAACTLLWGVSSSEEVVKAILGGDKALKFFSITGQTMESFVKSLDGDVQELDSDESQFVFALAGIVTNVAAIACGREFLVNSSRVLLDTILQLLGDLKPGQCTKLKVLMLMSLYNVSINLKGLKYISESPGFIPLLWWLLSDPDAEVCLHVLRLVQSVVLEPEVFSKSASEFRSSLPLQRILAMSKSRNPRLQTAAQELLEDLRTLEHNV
Method in brief: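 HSF2BP was diluted 10,000-fold to 12 nM in 25 mM tris-HCl pH 7.5, 250 mM NaCl, 5 mM β-mercaptoethanol. It was deposited for 30 s on freshly cleaved mica, rinsed with water, dried under filtered air, and imaged in air by SFM. Particle volume distributions were obtained by kernel density analysis.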

[2] = tested on: HeLa cells; assay type: cell-based, human; conditions: HeLa stably producing the protein; MMC, cisplatin, talazoparib
Method in brief: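 HeLa cells in DMEM with 10% fetal calf serum were stably co-transfected (PiggyBac) with GFP-HSF2BP and/or Flag-BRME1 variants, then selected with puromycin (1.5 μg/ml) and G418 (800 μg/ml) for 8 days; mixed populations were used. Seeded 100–1000 cells/well in technical duplicates, drugs added next day: MMC 2 h, cisplatin or talazoparib overnight. Coomassie-stained colonies counted on day 10.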

[3] = molecular target: T2, HSF2BP + BRME1-M (Homo sapiens, UniProt O75031+Q0VDD7); experiment: ITC, BRCA2 fragments versus HSF2BP bound to BRME1-M; assay type: binding; conditions: 293 K
T2 sequence (O75031 1-334): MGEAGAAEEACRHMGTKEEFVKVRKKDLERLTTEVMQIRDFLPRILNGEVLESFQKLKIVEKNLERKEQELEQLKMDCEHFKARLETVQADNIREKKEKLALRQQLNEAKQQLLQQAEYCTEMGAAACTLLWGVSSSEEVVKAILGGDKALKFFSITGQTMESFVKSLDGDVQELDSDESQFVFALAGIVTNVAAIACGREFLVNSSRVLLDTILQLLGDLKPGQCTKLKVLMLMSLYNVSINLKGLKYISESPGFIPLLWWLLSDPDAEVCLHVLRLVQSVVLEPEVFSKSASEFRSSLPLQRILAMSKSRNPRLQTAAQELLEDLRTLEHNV
T2 sequence (Q0VDD7 602-641 partner limits assumed): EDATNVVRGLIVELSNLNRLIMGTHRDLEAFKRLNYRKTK

B1: armadillo domain: HSF2BP armadillo domain alone (E122-V334) (protein)
chain: EMGAAACTLLWGVSSSEEVVKAILGGDKALKFFSITGQTMESFVKSLDGDVQELDSDESQFVFALAGIVTNVAAIACGREFLVNSSRVLLDTILQLLGDLKPGQCTKLKVLMLMSLYNVSINLKGLKYISESPGFIPLLWWLLSDPDAEVCLHVLRLVQSVVLEPEVFSKSASEFRSSLPLQRILAMSKSRNPRLQTAAQELLEDLRTLEHNV
particle volume, larger peak [1]: ~90 nm^3
particle volume, smaller peak [1]: ~35 nm^3

B2: C78A-C120S-C128A (protein, UniProt O75031 1-334, looked up, variant C78A C120S C128A)
Heat shock factor 2-binding …: MGEAGAAEEACRHMGTKEEFVKVRKKDLERLTTEVMQIRDFLPRILNGEVLESFQKLKIVEKNLERKEQELEQLKMDAEHFKARLETVQADNIREKKEKLALRQQLNEAKQQLLQQAEYSTEMGAAAATLLWGVSSSEEVVKAILGGDKALKFFSITGQTMESFVKSLDGDVQELDSDESQFVFALAGIVTNVAAIACGREFLVNSSRVLLDTILQLLGDLKPGQCTKLKVLMLMSLYNVSINLKGLKYISESPGFIPLLWWLLSDPDAEVCLHVLRLVQSVVLEPEVFSKSASEFRSSLPLQRILAMSKSRNPRLQTAAQELLEDLRTLEHNV
effect on cell resistance to DNA damage, in words [2]: sensitized HeLa cells less than the wild-type protein

B3: BRCA2_2213–2342: BRCA2 fragment 2213–2342 (protein, UniProt P51587 2213-2342, looked up, fragment)
chain: STYSKDSENYFETEAVEIAKAFMEDDELTDSKLPSHATHSLFTCPENEEMVLSNSRIGKRRGEPLILVGEPSIKRNLLNEFDRIIENQEKSLKASKSTPDGTIKDRRLFMHHVSLEPITCVPFRTTKERQ
ΔH [3]: -10.9 kcal/mol
─TΔS [3]: -1.70 kcal/mol
Kd ([3]; pH 7.5, 10 μM complex in cell, 55 to 60 μM BRCA2 fragment in syringe): 7.8 nM

B4: BRME1: Flag-BRME1 stably produced in HeLa cells (protein, UniProt Q0VDD7 1-668, looked up)
Break repair meiotic …: MTKRKKLRTSGEGLCPPKPLKNPRLGDFYGDPQSSMLGCLHHPEEPEGKLGPVPSTQQHGEEPGKAVSSSPDEETGSPCRLLRQPEKEPAPLPPSQNSFGRFVPQFAKSRKTVTRKEEMKDEDRGSGAFSLETIAESSAQSPGCQLLVETLGVPLQEATELGDPTQADSARPEQSSQSPVQAVPGSGDSQPDDPPDRGTGLSASQRASQDHLSEQGADDSKPETDRVPGDGGQKEHLPSIDSEGEKPDRGAPQEGGAQRTAGAGLPGGPQEEGDGVPCTPASAPTSGPAPGLGPASWCLEPGSVAQGSPDPQQTPSRMGREGEGTHSSLGCSSLGMVVIADLSTDPTELEERALEVAGPDGQASAISPASPRRKAADGGHRRALPGCTSLTGETTGESGEAGQDGKPPGDVLVGPTASLALAPGSGESMMGAGDSGHASPDTGPCVNQKQEPGPAQEEAELGGQNLERDLEGFRVSPQASVVLEHREIADDPLQEPGAQQGIPDTTSELAGQRDHLPHSADQGTWADSLAVELDFLLDSQIQDALDASDFEAPPEQLFPSGNKPGPCWPGPSSHANGDPVAVAKAQPRTFVGIQASEASRMEDATNVVRGLIVELSNLNRLIMGTHRDLEAFKRLNYRKTKLGGKAPLPYPSKGPGNIPRGDPPWREL
modifications: Flag tag
effect on cell resistance to DNA damage, in words [2]: cancels the disruptive effect of HSF2BP on cancer cell resistance to DNA damage; also recorded: no effect on the cell sensitivity to DNA damage; also recorded: completely abolished the sensitization induced by HSF2BP
